Blank lines part the entries; values can stand above or below the molecule they belong to. Active and inactive are the calls of the source. The calls are words filed in the database; no cut-off is given here.
What was measured:
Vero = assay: In vitro cytotoxic concentration in vero cells.; assay type: functional; details: Chlorocebus sabaeus
Outline: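 Vero cell replication was measured by sulforhodamine B dye binding after 2 days of continuous compound exposure. CC50 is the concentration giving 50% inhibition relative to untreated control, calculated by nonlinear regression with a sigmoidal fit to dose-response data.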

Human alphaherpesvirus 2 [1] = assay: Inhibitory activity against HSV-2 in vero cells; assay type: functional, herpes simplex virus; details: Human alphaherpesvirus 2, Vero; read-out: ED50 (the source's name)
Outline: (§1)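 Plaque-elimination assay. Cells were infected with 50–100 PFU of HSV-1 (KOS) or HSV-2 (186 or plaque-purified 186 stocks, 333, G) and adsorbed for 1 h, then overlaid with 0.5% FCS medium ± compound, in duplicate. After 2 days, wells were crystal-violet stained and plaques counted by eye; ED50 was taken from a sigmoidal nonlinear fit.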

Human alphaherpesvirus 1 [2] = assay: Inhibitory activity against HSV-1 in vero cells; assay type: functional, herpes simplex virus; details: Human alphaherpesvirus 1, Vero; read-out: ED50 (the source's name); outline: as §1
[3] = Therapeutic index (vero CC50/ED50) against HSV-2; details: herpes simplex virus, Vero cells; read-out: TI
Outline: (§2)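 Selectivity (TI) was calculated as Vero CC50 (SRB assay, 2 days continuous treatment) divided by plaque-reduction ED50 against the given HSV strain in Vero cells, using 50–100 PFU inoculum and a 2-day incubation.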

[4] = Therapeutic index (vero CC50/ED50) against HSV-1; details: herpes simplex virus, Vero cells; read-out: TI; outline: as §2
Human alphaherpesvirus 2 [5] = assay: Inhibitory activity against HSV-2 in vero cells; NA= not active, at 50 uM no toxicity; assay type: functional, organism-based; details: herpes simplex virus; outline: as §1
[6] = Therapeutic index (vero CC50/ED50) against HSV-2; NA= not active; details: herpes simplex virus; outline: as §2
Human alphaherpesvirus 2 [7] = assay: Inhibitory activity against HSV-2 in vero cells; NA= not active; assay type: functional, organism-based; details: herpes simplex virus; outline: as §1
Human alphaherpesvirus 1 [8] = assay: Inhibitory activity against HSV-1 in vero cells; NA= not active; assay type: functional, organism-based; details: herpes simplex virus; outline: as §1
Human alphaherpesvirus 1 [9] = assay: Inhibitory activity against HSV-1 in vero cells; NA= not active at 100 uM; assay type: functional, organism-based; details: herpes simplex virus; outline: as §1
herpes simplex virus [10] = assay: Anti-HSV activity against HSV-2 (186, c4) strain; assay type: functional; outline: as §1
[11] = Therapeutic index against HSV-2 (186, c4); details: herpes simplex virus; read-out: TI; outline: as §2
[12] = Therapeutic index against HSV-1 (KOS); details: herpes simplex virus; read-out: TI; outline: as §2
herpes simplex virus [13] = assay: Anti-HSV activity against HSV-2 (333) strain; assay type: functional; outline: as §1
herpes simplex virus [14] = assay: Anti-HSV activity against HSV-2 (186, c2) strain; assay type: functional; outline: as §1
[15] = Therapeutic index against HSV-2 (186, c2); details: herpes simplex virus; read-out: TI; outline: as §2
[16] = Therapeutic index against HSV-2 (G); details: herpes simplex virus; read-out: TI; outline: as §2
[17] = Therapeutic index against HSV-2 (333); details: herpes simplex virus; read-out: TI; outline: as §2
herpes simplex virus [18] = assay: Anti-HSV activity against HSV-1 (KOS) strain; assay type: functional; outline: as §1
herpes simplex virus [19] = assay: Anti-HSV activity against HSV-2 (G) strain; assay type: functional; outline: as §1
herpes simplex virus [20] = assay: Anti-HSV activity against HSV-2 (186) strain; assay type: functional; outline: as §1

EC50 (Human alphaherpesvirus 2 [1]): > 10 µM
Structure (SMILES): COc1cc(O)c2c(O)c3cc(OC)ccc3nc2c1
CC50 (Vero): > 50 µM

Structure (SMILES): O=c1c2cc(Cl)ccc2[nH]c2cc(O)cc(O)c12
EC50 (Human alphaherpesvirus 1 [2]): 16 µM
selectivity ratio [3]: 3.5
CC50 (Vero): 52 µM
EC50 (Human alphaherpesvirus 2 [1]): 15 µM
selectivity ratio [4]: 3.5

EC50 (Human alphaherpesvirus 1 [2]): 12 µM
EC50 (Human alphaherpesvirus 2 [1]): 20 µM
Structure (SMILES): Oc1cc(O)c2c(O)c3cc(Cl)cc(Cl)c3nc2c1
selectivity ratio [3]: > 8.3
CC50 (Vero): > 100 µM
selectivity ratio [4]: > 5

EC50 (Human alphaherpesvirus 2 [1]): < 10 µM
Structure (SMILES): COc1cc(O)c2c(O)c3cc(O)ccc3nc2c1
CC50 (Vero): 25 µM

Structure (SMILES): Cc1cccc2c(O)c3c(O)cc(O)cc3nc12
EC50 (Human alphaherpesvirus 1 [2]): 8 µM
selectivity ratio [3]: 2.1
CC50 (Vero): 32 µM
EC50 (Human alphaherpesvirus 2 [1]): 15 µM
selectivity ratio [4]: 4

Structure (SMILES): COc1cc(O)c2c(O)c3cccnc3nc2c1
ED50 (Human alphaherpesvirus 2 [5]): inactive
CC50 (Vero): 5.5 µM

EC50 (Human alphaherpesvirus 1 [2]): 0.5 µM
EC50 (Human alphaherpesvirus 2 [1]): 2.5 µM
Structure (SMILES): Nc1nc2c(ncn2COCCO)c(=O)[nH]1 [ACYCLOVIR]
selectivity ratio [3]: > 160
CC50 (Vero): > 400 µM
selectivity ratio [4]: > 800

Structure (SMILES): O=c1c2cccc(Cl)c2[nH]c2cc(O)cc(O)c12
EC50 (Human alphaherpesvirus 1 [2]): 4 µM
CC50 (Vero): 60 µM
TI [6]: Not Active
EC50 (Human alphaherpesvirus 2 [1]): > 30 µM
selectivity ratio [4]: 13

EC50 (Human alphaherpesvirus 2 [1]): > 50 µM
Structure (SMILES): COc1cc(O)c2c(O)c3cccc(OC)c3nc2c1
CC50 (Vero): > 50 µM

EC50 (Human alphaherpesvirus 1 [2]): > 50 µM
Structure (SMILES): COc1cc(O)c2c(=O)c3cccc(Cl)c3[nH]c2c1
CC50 (Vero): > 100 µM
ED50 (Human alphaherpesvirus 2 [7]): inactive

EC50 (Human alphaherpesvirus 1 [2]): > 50 µM
EC50 (Human alphaherpesvirus 2 [1]): > 30 µM
Structure (SMILES): Cn1c2cc(O)cc(O)c2c(=O)c2cccc(Cl)c21
CC50 (Vero): 50 µM

Structure (SMILES): O=c1c2ccc(Cl)cc2[nH]c2cc(O)cc(O)c12
EC50 (Human alphaherpesvirus 1 [2]): 10 µM
CC50 (Vero): 29 µM
TI [6]: Not Active
selectivity ratio [4]: 3

Structure (SMILES): Cc1cc(O)c2c(=O)c3cccc(Cl)c3[nH]c2c1
ED50 (Human alphaherpesvirus 1 [8]): inactive
CC50 (Vero): 13 µM
ED50 (Human alphaherpesvirus 2 [7]): inactive

EC50 (Human alphaherpesvirus 1 [2]): 15 µM
Structure (SMILES): Oc1cc(O)c2c(O)c3cc(O)ccc3nc2c1
CC50 (Vero): 40 µM
selectivity ratio [4]: 2.7

Structure (SMILES): O=c1c2cccc(Cl)c2[nH]c2cc3ccccc3c(O)c12
CC50 (Vero): > 100 µM
ED50 (Human alphaherpesvirus 1 [9]): inactive

Structure (SMILES): O=c1c2ccccc2[nH]c2cc(O)cc(O)c12
EC50 (Human alphaherpesvirus 1 [2]): 45 µM
CC50 (Vero): 68 µM
selectivity ratio [4]: 1.5

Structure (SMILES): COc1cccc2c(O)c3c(O)cc(O)cc3nc12
EC50 (Human alphaherpesvirus 1 [2]): 2.2 µM
ED50 (herpes simplex virus [10]): 1.2 µM
selectivity ratio [11]: 25
selectivity ratio [12]: 14
selectivity ratio [3]: 50
ED50 (herpes simplex virus [13]): 0.7 µM
ED50 (herpes simplex virus [14]): 0.6 µM
CC50 (Vero): 30 µM
selectivity ratio [15]: 50
selectivity ratio [16]: 60
selectivity ratio [17]: 43
ED50 (herpes simplex virus [18]): 2.2 µM
ED50 (herpes simplex virus [19]): 0.5 µM
ED50 (herpes simplex virus [20]): 0.6 µM
EC50 (Human alphaherpesvirus 2 [1]): 0.6 µM
selectivity ratio [4]: 13

EC50 (Human alphaherpesvirus 1 [2]): > 100 µM
EC50 (Human alphaherpesvirus 2 [1]): > 50 µM
Structure (SMILES): COc1cc(O)c2c(=O)c3cccc(Cl)c3n(C)c2c1
CC50 (Vero): > 100 µM

EC50 (Human alphaherpesvirus 1 [2]): 44 µM
Structure (SMILES): Cc1cccc2nc3cc(O)cc(O)c3c(O)c12
CC50 (Vero): 60 µM
selectivity ratio [4]: 1.4

EC50 (Human alphaherpesvirus 1 [2]): 240 µM
Structure (SMILES): O=C(O)CP(=O)(O)O [FOSFONET]
CC50 (Vero): 3500 µM
selectivity ratio [4]: 29

Structure (SMILES): O=c1c2c(O)cc(O)cc2[nH]c2cccc(Cl)c12
EC50 (Human alphaherpesvirus 1 [2]): 10 µM
CC50 (Vero): 70 µM
selectivity ratio [4]: 7
